Values after ≈ are worked out from the molar mass of the structure shown.
Assays:
PANC-1 [1] = assay: Antiproliferative activity against human PANC1 cells after 48 hrs by MTT assay; type: functional, cell-based; conditions: PANC-1, 48 h
How it was run: (§1)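 Cells were seeded at 5×10^5 cells/mL overnight and exposed to graded compound concentrations for 48 h. MTT (5 mg/mL stock) was added for 4 h at 37 °C, and formazan was dissolved in DMSO. Absorbance was read at 570 nm. IC₅₀ was fitted from the curves; values are mean ± SD, n = 3.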

BXPC-3 = assay: Antiproliferative activity against human BxPC3 cells after 48 hrs by MTT assay; type: functional, cell-based; conditions: BXPC-3, 48 h; how it was run: as §1
HCT-116 [2] = assay: Antiproliferative activity against human HCT116 cells after 48 hrs by MTT assay; type: functional, cell-based; conditions: HCT-116, 48 h; how it was run: as §1
HCT-116 [3] = assay: Antiproliferative activity against p53-deficient human HCT116 cells after 48 hrs by MTT assay; type: functional, cell-based; conditions: HCT-116, 48 h; how it was run: as §1
MCF7 = assay: Antiproliferative activity against human MCF7 cells after 48 hrs by MTT assay; type: functional, cell-based; conditions: MCF7, 48 h; how it was run: as §1
A549 = assay: Antiproliferative activity against human A549 cells after 48 hrs by MTT assay; type: functional, cell-based; conditions: A549, 48 h; how it was run: as §1
MDA-MB-231 = assay: Antiproliferative activity against human MDA-MB-231 cells after 48 hrs by MTT assay; type: functional, cell-based; conditions: MDA-MB-231, 48 h; how it was run: as §1
[4] = Intrinsic aqueous solubility of the compound; type: physicochemical; conditions: read-out: Intrinsic_solubility
How it was run: (§2)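 Intrinsic aqueous solubility and log D at pH 7.4 were measured on a pION Gemini Profiler.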

[5] = Distribution co-efficient, log D of the compound at pH 7.4; type: physicochemical; conditions: buffer; how it was run: as §2
[6] = Effective permeability of the compound at pH 7.4 by PAMPA; type: ADME; conditions: read-out: Peff
How it was run: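 Effective permeability was measured by double-sink PAMPA on a pION PAMPA Explorer.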

PANC-1 [7] = assay: Antitumor activity against human PANC1 cells xenografted in nude mouse assessed as inhibition of tumor weight at 10 mg/kg administered every 2 days for 21 days relative to vehicle-treated control; type: functional

SMILES	IC50 (PANC-1 [1]) [µM]	IC50 (BXPC-3) [µM]	IC50 (HCT-116 [2]) [µM]	IC50 (HCT-116 [3]) [µM]	IC50 (MCF7) [µM]	IC50 (A549) [µM]	IC50 (MDA-MB-231) [µM]	solubility [4] [µg/mL]	logD [5]	Papp [6] [×10⁻⁶ cm/s]	inhibition in vivo at 10 mg/kg (PANC-1 [7]) [%]
Cc1c(C(=O)N2CCNC(=O)C2)oc2ccc(N(Cc3ccc(Br)cc3)S(=O)(=O)c3ccc(Br)cc3)cc12	> 40	> 40	7.88	21.9	> 40	> 40	> 40				
Cc1c(C(=O)NCCS(C)(=O)=O)oc2ccc(N(Cc3ccc(Br)cc3)S(=O)(=O)c3ccc(Br)cc3)cc12	> 40	> 40	> 40	> 40	> 40	> 40	> 40				
Cc1c(C(=O)N2CCOCC2)oc2ccc(N(Cc3ccc(Br)cc3)S(=O)(=O)c3ccc(Br)cc3)cc12	23.8	29.1	22.1	26.4	15.4	19.1	25.1				
Cc1ccc(NC(=O)c2oc3ccc(N(Cc4ccc(Br)cc4)S(=O)(=O)c4ccc(Br)cc4)cc3c2C)nc1	> 40	> 40	> 40	> 40	> 40	> 40	> 40				
Cc1c(C(=O)N2CCN(C)CC2)oc2ccc(N(Cc3ccc(Br)cc3)S(=O)(=O)c3ccc(Br)cc3)cc12	> 40	> 40	8.55	5.47	> 40	22.3	> 40				
Cc1c(C(=O)N2CCCC(C)C2)oc2ccc(N(Cc3ccc(Br)cc3)S(=O)(=O)c3ccc(Br)cc3)cc12 (stereo not drawn)	26.2	16.6	23.1	28.3	32.8	33.7	19.4				
Cc1c(C(=O)NCCN(C)C)[nH]c2ccc(N(Cc3ccc(Br)cc3)S(=O)(=O)c3ccc(Br)cc3)cc12	11.2	6.98	16.6								
CN(C)CCNC(=O)c1nc2cc(N(Cc3ccc(Br)cc3)S(=O)(=O)c3ccc(Br)cc3)ccc2o1	13.6	13.7	14.3								
CCN(CC)CCNC(=O)c1nc2cc(N(Cc3ccc(Br)cc3)S(=O)(=O)c3ccc(Br)cc3)ccc2o1	12.6	16.3	14.3								
CC(=O)NCCNC(=O)c1oc2ccc(N(Cc3ccc(Br)cc3)S(=O)(=O)c3ccc(Br)cc3)cc2c1C	34.8	> 40	12.2	20.4	21.3	> 40	> 40				
CCN(CC)CCNC(=O)c1[nH]c2ccc(N(Cc3ccc(Br)cc3)S(=O)(=O)c3ccc(Br)cc3)cc2c1C	10.5	17.4	15.8								
Cc1c(C(=O)NCCc2ccccn2)oc2ccc(N(Cc3ccc(Br)cc3)S(=O)(=O)c3ccc(Br)cc3)cc12	> 40	> 40	> 40	> 40	> 40	> 40	> 40				
Cc1c(C(=O)NCCN2CCOCC2)oc2ccc(N(Cc3ccc(Br)cc3)S(=O)(=O)c3ccc(Br)cc3)cc12	32.1	27.2	10.5	13.3	17.2	21.4	23.5				
Cc1c(C(=O)NCCc2ccc(S(N)(=O)=O)cc2)oc2ccc(N(Cc3ccc(Br)cc3)S(=O)(=O)c3ccc(Br)cc3)cc12	> 40	> 40	5.59	19.2	> 40	> 40	> 40				
Cc1c(C(=O)NCCN(C)C)sc2ccc(N(Cc3ccc(Br)cc3)S(=O)(=O)c3ccc(Br)cc3)cc12	7.89	9	9.8								
Cc1c(C(=O)NCCNc2ccccc2)oc2ccc(N(Cc3ccc(Br)cc3)S(=O)(=O)c3ccc(Br)cc3)cc12	> 40	> 40	> 40	> 40	> 40	> 40	> 40				
Cc1c(C(=O)OCCCN(C)C)oc2ccc(N(Cc3ccc(Br)cc3)S(=O)(=O)c3ccc(Br)cc3)cc12	24.6	24.2	11.2	7.05	39.7	> 40	28.6				
Cc1c(C(=O)NCC(O)CO)oc2ccc(N(Cc3ccc(Br)cc3)S(=O)(=O)c3ccc(Br)cc3)cc12 (stereo not drawn)	29.3	27.6	27.8	11.5	36.5	30.5	16.5				
Cc1c(C(=O)N2CCNCC2)oc2ccc(N(Cc3ccc(Br)cc3)S(=O)(=O)c3ccc(Br)cc3)cc12	8.38	19.6	3	3.3	9.72	8.68	9.04				

Now those with a lower IC50 (PANC-1 [1]), led by results:

IC50 (PANC-1 [1]) [µM]	IC50 (BXPC-3) [µM]	IC50 (HCT-116 [2]) [µM]	IC50 (HCT-116 [3]) [µM]	IC50 (MCF7) [µM]	IC50 (A549) [µM]	IC50 (MDA-MB-231) [µM]	solubility [4] [µg/mL]	logD [5]	Papp [6] [×10⁻⁶ cm/s]	SMILES	inhibition in vivo at 10 mg/kg (PANC-1 [7]) [%]
6.94	3.71	2.23	2.84	3.36	5.17	9.26				Cc1c(C(=O)NCCN2CCCCC2)oc2ccc(N(Cc3ccc(Br)cc3)S(=O)(=O)c3ccc(Br)cc3)cc12	
3.67	7.5	14.5								Cc1c(C(=O)NC2CCN(C)CC2)[nH]c2ccc(N(Cc3ccc(Br)cc3)S(=O)(=O)c3ccc(Br)cc3)cc12	
5.91	10.2	7.32								CN1CCC(NC(=O)c2nc3cc(N(Cc4ccc(Br)cc4)S(=O)(=O)c4ccc(Br)cc4)ccc3o2)CC1	
2.49	5.13	2.44	2.37	4.37	3.08	7.96				CNCCNC(=O)c1oc2ccc(N(Cc3ccc(Br)cc3)S(=O)(=O)c3ccc(Br)cc3)cc2c1C	
1.52	1.08	2.39	1.66	2.84	2.98	3.73	21 (≈ 31 µM)	2.53	2.54	CCN(CC)CCNC(=O)c1oc2ccc(N(Cc3ccc(Br)cc3)S(=O)(=O)c3ccc(Br)cc3)cc2c1C	
5.94	4.79	3.64	1.2	3.66	5.4	8.24				Cc1c(C(=O)NCCN(C)C)oc2ccc(N(Cc3ccc(Br)cc3)S(=O)(=O)c3ccc(Br)cc3)cc12	
5.2	7.1	10.1								Cc1c(C(=O)NC2CCN(C)CC2)sc2ccc(N(Cc3ccc(Br)cc3)S(=O)(=O)c3ccc(Br)cc3)cc12	
2.3	2.02	3.07	3.73	3.71	4.31	6.68				Cc1c(C(=O)NCCCN(C)C)oc2ccc(N(Cc3ccc(Br)cc3)S(=O)(=O)c3ccc(Br)cc3)cc12	
0.41	0.56					0.49				COc1cccc2c1C(=O)c1c(O)c3c(c(O)c1C2=O)C[C@@](O)(C(=O)CO)C[C@@H]3O[C@H]1C[C@H](N)[C@H](O)[C@H](C)O1 [DOXORUBICIN]	71.9
7.65	7.88	10.9								CCN(CC)CCNC(=O)c1sc2ccc(N(Cc3ccc(Br)cc3)S(=O)(=O)c3ccc(Br)cc3)cc2c1C	
2.78	2.36	2.67	2.29	5.44	5.29	8.17				Cc1c(C(=O)NCCN2CCCC2)oc2ccc(N(Cc3ccc(Br)cc3)S(=O)(=O)c3ccc(Br)cc3)cc12	
6.25	28.3	10.4	3.11	10.9	5.5	9.44				Cc1c(C(=O)NCCN(C(C)C)C(C)C)oc2ccc(N(Cc3ccc(Br)cc3)S(=O)(=O)c3ccc(Br)cc3)cc12	
5.04	2.6	3.81	2.59	5.66	5.03	7.5				Cc1c(C(=O)NCCN2CCN(C)CC2)oc2ccc(N(Cc3ccc(Br)cc3)S(=O)(=O)c3ccc(Br)cc3)cc12	
